We go through 18 molecules from ChEMBL document CHEMBL4177576, “Linker structure-activity relationships in fluorodeoxyglucose chlorambucil conjugates for tumor-targeted chemotherapy” (Bioorg Med Chem, 2017).

SMILES strings stand for the structures. Calls of active or inactive are those of the source. The calls are words filed in the database; no cut-off is given here.

The test system of assay [1] is Fibroblast. The experiment in a line: Cytotoxicity against human fibroblasts assessed as inhibition of cell growth incubated for 48 hrs by resazurin reduction test. It counts as cell-based. Summed up: (§1)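 Monolayers grown in MEM with 10% fetal calf serum, pyruvate, vitamins, non-essential amino acids and gentamicin at 37 °C, 5% CO2. Cells were seeded at 5×10^3/well and left 16 h to adhere. Compounds were added from DMSO stocks (final 0.5% DMSO) for 48 h continuous exposure, in triplicate. Resazurin 25 μg/mL was then added for 1 h and fluorescence read at 530/590 nm. IC50 was taken from concentration–cell number curves as % of control after blank subtraction.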
For orientation: Alamar Blue is a resazurin reagent that responds to reducing activity.

The subject of assay [2] is PC-3. The experiment in a line: Cytotoxicity against human PC3 assessed as inhibition of cell growth incubated for 48 hrs by resazurin reduction test. It counts as functional, cell-based. Conditions: PC-3, 48 h. Summed up: as §1
Assay [3] deals with MCF7. The experiment in a line: Cytotoxicity against human MCF7 assessed as inhibition of cell growth incubated for 48 hrs by resazurin reduction test. Type of assay: functional, cell-based. Conditions: MCF7, 48 h. The procedure, abridged: as §1
For assay [4], the system named is A549. Nature of the assay: Cytotoxicity against human A549 assessed as inhibition of cell growth incubated for 48 hrs by resazurin reduction test. Type of assay: functional, cell-based. Conditions: A549, 48 h. Summed up: as §1
The subject of assay [5] is M4Beu cell line. Nature of the assay: Cytotoxicity against human M4Beu assessed as inhibition of cell growth incubated for 48 hrs by resazurin reduction test. It counts as functional, cell-based. The procedure, abridged: as §1
In assay [6] the test system is PA-1. The experiment in a line: Cytotoxicity against human PA1 assessed as inhibition of cell growth incubated for 48 hrs by resazurin reduction test. It counts as functional, cell-based. Conditions: PA-1, 48 h. The procedure, abridged: as §1
For assay [7], the system named is A549 (Homo sapiens). Nature of the assay: Cytotoxicity against human A549 assessed as inhibition of cell growth up to 200 uM incubated for 48 hrs in absence of 50 uM chlorambucil by resazurin reduction test.
For assay [8], the system named is A549 (Homo sapiens). Nature of the assay: Cytotoxicity against human A549 assessed as inhibition of cell growth up to 200 uM incubated for 48 hrs in presence of 50 uM chlorambucil by resazurin reduction test.

In general, IC50 refers to the concentration that gives 50% inhibition. With `CC(=O)OC[C@H]1O[C@@H](Oc2ccc(NC(=O)COC(=O)CCCc3ccc(N(CCCl)CCCl)cc3)cc2)[C@H](F)[C@@H](OC(C)=O)[C@@H]1OC(C)=O`, the IC50 in assay [1] was 32.5 µM; in assay [2] it was above 50 µM; in assay [3] it was above 50 µM; in assay [4] it was 39 µM; in assay [5] it was above 50 µM; in assay [6] it was 7.6 µM.

Consider `CC(=O)OC[C@H]1OC(OC(C)=O)[C@H](F)[C@@H](OC(C)=O)[C@@H]1OC(C)=O` (stereo partly drawn), for which the “growth inhibition (GI)” value in assay [7] and in assay [8] was “Active” each time.

Regarding `CC(=O)OC[C@H]1O[C@@H](NC(=O)CC(=O)NCCCc2ccc(N(CCCl)CCCl)cc2)[C@H](F)[C@@H](OC(C)=O)[C@@H]1OC(C)=O`, the IC50 in assay [1] was 13 µM; in assay [2] it was 5 µM; in assay [3], 9 µM; in assay [4] it was 8 µM; in assay [5], 12 µM; in assay [6], 0.4 µM.

For `CC(=O)OC[C@H]1O[C@@H](NC(=O)c2ccc(NC(=O)CNC(=O)CCCc3ccc(N(CCCl)CCCl)cc3)cc2)[C@H](F)[C@@H](OC(C)=O)[C@@H]1OC(C)=O`, the IC50 in assay [1] came to 8 µM; in assay [2] it was 6 µM; in assay [3] it was 7 µM; in assay [4], 30 µM; in assay [5] it was 17.8 µM; in assay [6] it was 13 µM.

Regarding `CC(=O)OC[C@H]1O[C@@H](OC(=O)Nc2ccc(OC(=O)CCCc3ccc(N(CCCl)CCCl)cc3)cc2)[C@H](F)[C@@H](OC(C)=O)[C@@H]1OC(C)=O`, the IC50 is above 50 µM in assay [1]; above 50 µM in assay [2]; above 50 µM in assay [3]; 22 µM in assay [4]; above 50 µM in assay [5]; 6 µM in assay [6].

As to `O=C(O)CCCc1ccc(N(CCCl)CCCl)cc1` [CHLORAMBUCIL], the IC50 in assay [2] was above 100 µM.

Take `CC(=O)OC[C@H]1O[C@@H](OC(=O)Nc2ccc(NC(=O)CCCc3ccc(N(CCCl)CCCl)cc3)cc2)[C@H](F)[C@@H](OC(C)=O)[C@@H]1OC(C)=O`: the IC50 in assay [1] was above 50 µM; in assay [2] it was 3.6 µM; in assay [3], 35 µM; in assay [4], 2 µM; in assay [5], 29 µM; in assay [6] it was 1.2 µM.

As for `OC[C@H]1OC(O)[C@H](F)[C@@H](O)[C@@H]1O` (stereo partly drawn), the “growth inhibition (GI)” value in assay [7] and in assay [8] was “Active” in each case.

Consider `CC(=O)OC[C@H]1O[C@@H](OC(=O)c2ccc(NC(=O)CCCc3ccc(N(CCCl)CCCl)cc3)cc2)[C@H](F)[C@@H](OC(C)=O)[C@@H]1OC(C)=O`, for which the IC50 in assay [1] stood at 4 µM; in assay [2], 4 µM; in assay [3] it was 6 µM; in assay [4], 1.7 µM; in assay [5], 6 µM; in assay [6], 0.45 µM.

Take `CC(=O)OC[C@H]1O[C@@H](Oc2ccc(NC(=O)CNC(=O)CCCc3ccc(N(CCCl)CCCl)cc3)cc2)[C@H](F)[C@@H](OC(C)=O)[C@@H]1OC(C)=O`: the IC50 in assay [1] amounted to 17 µM; in assay [2], 7 µM; in assay [3] it was 16 µM; in assay [5] it was 15 µM; in assay [6], 1.5 µM.

Turning to `CC(=O)OC[C@H]1O[C@@H](Oc2ccc(NC(=O)CC(=O)NCCCc3ccc(N(CCCl)CCCl)cc3)cc2)[C@H](F)[C@@H](OC(C)=O)[C@@H]1OC(C)=O`, the IC50 in assay [1] is above 50 µM; in assay [2], 8 µM; in assay [3], 14 µM; in assay [4], above 50 µM; in assay [5], 13.8 µM; in assay [6], 2 µM.

On to `CC(=O)OC[C@H]1O[C@@H](OC(=O)NCC(=O)Nc2ccc(OC(=O)CCCc3ccc(N(CCCl)CCCl)cc3)cc2)[C@H](F)[C@@H](OC(C)=O)[C@@H]1OC(C)=O`, for which the IC50 in assay [1] was 32 µM; in assay [2], above 50 µM; in assay [3], 39.5 µM; in assay [4] it was 39 µM; in assay [5] it was 30 µM; in assay [6], 9 µM.

Turning to `CC(=O)OC[C@H]1O[C@@H](NC(=O)c2ccc(OC(=O)CCCc3ccc(N(CCCl)CCCl)cc3)cc2)[C@H](F)[C@@H](OC(C)=O)[C@@H]1OC(C)=O`, the IC50 in assay [1] is above 50 µM; in assay [2], above 50 µM; in assay [3], above 50 µM; in assay [4] it was 19 µM; in assay [5], above 50 µM; in assay [6] it was 4 µM.

As to `CC(=O)OC[C@H]1O[C@@H](OC(=O)NCC(=O)Nc2ccc(NC(=O)CCCc3ccc(N(CCCl)CCCl)cc3)cc2)[C@H](F)[C@@H](OC(C)=O)[C@@H]1OC(C)=O`, the IC50 turned out to be 10 µM in assay [1]; 6.5 µM in assay [2]; 13 µM in assay [3]; 13 µM in assay [4]; 18 µM in assay [5]; 0.8 µM in assay [6].

Regarding `CC(=O)OC[C@H]1O[C@@H](NC(=O)COC(=O)CCCc2ccc(N(CCCl)CCCl)cc2)[C@H](F)[C@@H](OC(C)=O)[C@@H]1OC(C)=O`, the IC50 was above 50 µM in assay [1]; above 50 µM in assay [2]; above 50 µM in assay [3]; 15 µM in assay [4]; above 50 µM in assay [5]; 3.8 µM in assay [6].

Take `CC(=O)OC[C@H]1O[C@@H](OC(=O)Nc2ccc(NC(=O)CNC(=O)CCCc3ccc(N(CCCl)CCCl)cc3)cc2)[C@H](F)[C@@H](OC(C)=O)[C@@H]1OC(C)=O`: the IC50 stood at 21 µM in assay [1]; 4.9 µM in assay [2]; 15 µM in assay [3]; 9 µM in assay [4]; 31 µM in assay [5]; 1.3 µM in assay [6].

Regarding `CC(=O)OC[C@H]1O[C@@H](Oc2ccc(NC(=O)c3ccc(NC(=O)CCCc4ccc(N(CCCl)CCCl)cc4)cc3)cc2)[C@H](F)[C@@H](OC(C)=O)[C@@H]1OC(C)=O`, the IC50 in assay [1] was 3 µM; in assay [2], 2.1 µM; in assay [3] it was 3.4 µM; in assay [4] it was 6 µM; in assay [5] it was 3 µM.

`CC(=O)OC[C@H]1O[C@@H](Oc2ccc(NC(=O)CNC(=O)CNC(=O)CCCc3ccc(N(CCCl)CCCl)cc3)cc2)[C@H](F)[C@@H](OC(C)=O)[C@@H]1OC(C)=O`: the IC50 in assay [1] is above 50 µM; in assay [2], 20 µM; in assay [3] it was 32 µM; in assay [4], above 50 µM; in assay [5] it was above 50 µM; in assay [6], 4 µM.
